Source: ChEMBL document CHEMBL1127486, “Design of cyclic deltorphins and dermenkephalins with a disulfide bridge leads to analogues with high selectivity for delta-opioid receptors” (J Med Chem, 1994)

Experiments:
Mu-type opioid receptor [1] = molecular target: Mu-type opioid receptor (Cavia porcellus, UniProt P97266); test: In vitro inhibition of electrically evoked contractions in guinea pig ileum longitudinal muscle myenteric plexus; assay type: functional, tissue-based
Method in brief: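 Longitudinal muscle–myenteric plexus strips from male Hartley guinea pigs (150–400 g) in 37 °C Krebs bicarbonate gassed with 95% O2/5% CO2. Transmural stimulation at 0.1 Hz, 0.4-ms pulses, supramaximal voltage. Bestatin, bacitracin and captopril added 3 min before cumulative peptide doses. Inhibition compares contraction height 3 min post-dose with the 1-min pre-dose mean.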

Mu-type opioid receptor [2] = molecular target: Mu-type opioid receptor (Rattus norvegicus, UniProt P33535); test: Inhibition of [3H]CTOP binding to rat brain homogenate mu-opioid receptor
Mu-type opioid receptor (Rattus norvegicus, UniProt P33535), sequence (P33535 whole entry): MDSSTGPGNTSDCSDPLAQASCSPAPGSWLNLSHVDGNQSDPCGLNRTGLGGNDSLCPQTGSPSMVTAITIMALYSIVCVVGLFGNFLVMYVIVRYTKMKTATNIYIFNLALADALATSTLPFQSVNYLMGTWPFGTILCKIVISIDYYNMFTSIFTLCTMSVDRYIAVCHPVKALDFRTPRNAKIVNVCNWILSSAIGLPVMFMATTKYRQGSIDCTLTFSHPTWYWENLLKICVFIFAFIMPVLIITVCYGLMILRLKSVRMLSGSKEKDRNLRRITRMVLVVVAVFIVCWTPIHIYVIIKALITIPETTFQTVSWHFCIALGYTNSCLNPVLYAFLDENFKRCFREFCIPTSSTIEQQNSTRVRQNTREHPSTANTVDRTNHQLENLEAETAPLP
Method in brief: (§1)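 Whole brain membranes from male Sprague-Dawley rats, preincubated 30 min at 25 °C to remove endogenous opioids. Incubated 180 min at 25 °C with 0.75 nM [3H][p-ClPhe4]DPDPE (δ) or 0.5 nM [3H]CTOP (μ). Buffer was 50 mM Tris-HCl pH 7.4 with BSA, bacitracin, bestatin, captopril and toluenesulfonyl fluoride. Rapid filtration and scintillation counting. Duplicates, ≥3 experiments, nonlinear least-squares fit.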

[3] = molecular target: Delta-type opioid receptor (Mus musculus, UniProt P32300); test: In vitro inhibition of electrically induced smooth muscle contractions of mouse vas deferens; assay type: functional, tissue-based
Delta-type opioid receptor (Mus musculus, UniProt P32300), sequence (P32300 whole entry): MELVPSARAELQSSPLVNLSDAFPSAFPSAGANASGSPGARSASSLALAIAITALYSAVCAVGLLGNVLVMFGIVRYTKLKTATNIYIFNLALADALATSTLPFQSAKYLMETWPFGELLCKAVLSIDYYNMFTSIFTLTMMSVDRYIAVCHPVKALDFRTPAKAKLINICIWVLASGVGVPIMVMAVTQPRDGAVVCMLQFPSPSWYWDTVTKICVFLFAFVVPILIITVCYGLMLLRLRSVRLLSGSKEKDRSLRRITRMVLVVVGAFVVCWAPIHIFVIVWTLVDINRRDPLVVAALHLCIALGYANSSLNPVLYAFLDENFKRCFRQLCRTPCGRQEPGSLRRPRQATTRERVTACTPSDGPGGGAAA

[4] = molecular target: Delta-type opioid receptor (Rattus norvegicus, UniProt P33533); test: Inhibition of [3H][p-Cl-Phe-][…] binding to rat brain homogenate delta-opioid receptor; method in brief: as §1
Delta-type opioid receptor (Rattus norvegicus, UniProt P33533), sequence (P33533 whole entry): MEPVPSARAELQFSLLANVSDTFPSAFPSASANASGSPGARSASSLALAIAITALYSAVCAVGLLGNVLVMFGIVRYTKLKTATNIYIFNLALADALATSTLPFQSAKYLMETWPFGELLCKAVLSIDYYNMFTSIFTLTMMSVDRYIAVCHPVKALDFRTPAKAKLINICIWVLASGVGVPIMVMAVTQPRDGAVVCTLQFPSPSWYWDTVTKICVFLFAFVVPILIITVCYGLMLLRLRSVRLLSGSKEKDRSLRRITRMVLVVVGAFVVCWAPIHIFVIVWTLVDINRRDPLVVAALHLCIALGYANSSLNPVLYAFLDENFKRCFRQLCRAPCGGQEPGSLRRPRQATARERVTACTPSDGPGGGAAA

[5] = Selectivity ratio against guinea pig ileum and mouse vas deferens contractions; assay type: functional
[6] = molecular target: Delta-type opioid receptor (Mus musculus) (UniProt P32300); test: In vitro percentage inhibition of electrically induced smooth muscle contractions of mouse vas deferens after the administration at 6000 nM; assay type: functional
Delta-type opioid receptor (Mus musculus), sequence (P32300 whole entry): as the sequence (P32300 whole entry) above
Method in brief: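 Vasa deferentia from male ICR mice (25–30 g) in 37 °C magnesium-free Krebs bicarbonate gassed with 95% O2/5% CO2. Transmural stimulation at 0.1 Hz, 2.0-ms pulses, supramaximal voltage. Peptidase inhibitors (bestatin, bacitracin, captopril) given 3 min before peptide. Percent inhibition is the 1-min pre-dose mean contraction height against height 3 min after peptide. Run in duplicate, repeated two or three times.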

Mu-type opioid receptor (Cavia porcellus, UniProt P97266), sequence (P97266 whole entry): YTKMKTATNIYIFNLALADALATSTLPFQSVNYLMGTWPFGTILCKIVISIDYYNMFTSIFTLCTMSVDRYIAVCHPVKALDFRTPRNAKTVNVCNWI

Compound | IC50 (Mu-type opioid receptor [1]) [µM] | IC50 (Mu-type opioid receptor [2]) [µM] | IC50 [3] [µM] | IC50 [4] [µM] | Selectivity [5] | inhibition [6] [%]
CC(C)[C@H](NC(=O)[C@@H]1NC(=O)[C@H](CC(=O)O)NC(=O)[C@H](Cc2ccccc2)NC(=O)[C@H](NC(=O)[C@@H](N)Cc2ccc(O)cc2)C(C)(C)SSC1(C)C)C(=O)NCC(N)=O [listing 1 of 2 here] | 5.5 | 1.2 | 0.92 | 0.21 |  | 
CC(C)[C@H](NC(=O)[C@@H]1NC(=O)[C@H](CC(=O)O)NC(=O)[C@H](Cc2ccccc2)NC(=O)[C@H](NC(=O)[C@@H](N)Cc2ccc(O)cc2)C(C)(C)SSC1(C)C)C(=O)NCC(N)=O [listing 2 of 2 here] |  |  |  |  | 6 | 
CC(C)[C@H](NC(=O)[C@H]1NC(=O)[C@H](CC(=O)O)NC(=O)[C@H](Cc2ccccc2)NC(=O)[C@H](NC(=O)[C@@H](N)Cc2ccc(O)cc2)CSSC1(C)C)C(=O)NCC(N)=O [listing 1 of 2 here] | 1.1 | 3.76 | 0.00025 | 0.0022 |  | 
CC(C)[C@H](NC(=O)[C@H]1NC(=O)[C@H](CC(=O)O)NC(=O)[C@H](Cc2ccccc2)NC(=O)[C@H](NC(=O)[C@@H](N)Cc2ccc(O)cc2)CSSC1(C)C)C(=O)NCC(N)=O [listing 2 of 2 here] |  |  |  |  | 4400 | 
CC(C)[C@H](NC(=O)[C@H]1NC(=O)[C@H](CC(=O)O)NC(=O)[C@H](Cc2ccccc2)NC(=O)[C@H](NC(=O)[C@@H](N)Cc2ccc(O)cc2)C(C)(C)SSC1(C)C)C(=O)NCC(N)=O [listing 1 of 2 here] | 68 | 26 | 0.0063 | 0.0037 |  | 
CC(C)[C@H](NC(=O)[C@H]1NC(=O)[C@H](CC(=O)O)NC(=O)[C@H](Cc2ccccc2)NC(=O)[C@H](NC(=O)[C@@H](N)Cc2ccc(O)cc2)C(C)(C)SSC1(C)C)C(=O)NCC(N)=O [listing 2 of 2 here] |  |  |  |  | 11000 | 
CC(C)[C@H](NC(=O)[C@@H]1CSSC[C@@H](NC(=O)[C@@H](N)Cc2ccc(O)cc2)C(=O)N[C@@H](Cc2ccccc2)C(=O)N[C@@H](CC(=O)O)C(=O)N1)C(=O)NCC(N)=O |  |  |  |  | 13 | 
CC(C)C(NC(=O)[C@H]1NC(=O)[C@H](CCC(=O)O)NC(=O)C(Cc2ccccc2)NC(=O)[C@H](NC(=O)[C@@H](N)Cc2ccc(O)cc2)C(C)(C)SSC1(C)C)C(=O)NCC(N)=O (single isomer, unassigned) | 7.1 | 4.9 | 0.00224 | 0.0057 | 3200 | 
CCCC[C@H](NC(=O)[C@H]1NC(=O)[C@H](Cc2c[nH]cn2)NC(=O)C(Cc2ccccc2)NC(=O)[C@H](NC(=O)[C@@H](N)Cc2ccc(O)cc2)C(C)(C)SSC1(C)C)C(=O)N[C@@H](CC(=O)O)C(=O)O (single isomer, unassigned) | 4.5 | 1.9 |  | 0.00511 | <1.5 | 43.5
CCCC[C@H](NC(=O)[C@H]1NC(=O)[C@H](CC(=O)O)NC(=O)C(Cc2ccccc2)NC(=O)[C@H](NC(=O)[C@@H](N)Cc2ccc(O)cc2)C(C)(C)SSC1(C)C)C(=O)NCC(N)=O (single isomer, unassigned) | 137 | 54.6 | 0.0088 | 0.00483 | 16000 | 
CC(C)C(NC(=O)[C@H]1NC(=O)[C@H](CO)NC(=O)C(Cc2ccccc2)NC(=O)[C@H](NC(=O)[C@@H](N)Cc2ccc(O)cc2)C(C)(C)SSC1(C)C)C(=O)NCC(N)=O (single isomer, unassigned) | 13.5 | 3.3 | 0.0918 | 0.01 | 150 | 
CCCC[C@H](NC(=O)[C@H]1NC(=O)[C@H](Cc2c[nH]cn2)NC(=O)C(Cc2ccccc2)NC(=O)[C@H](NC(=O)[C@@H](N)Cc2ccc(O)cc2)C(C)(C)SSC1(C)C)C(=O)N[C@@H](CC(=O)O)C(N)=O (single isomer, unassigned) | 22 | 10.2 | 0.0127 | 0.0034 | 1700 | 
CSCCC(NC(=O)[C@H](CC(C)C)NC(=O)[C@H](Cc1c[nH]cn1)NC(=O)[C@H](Cc1ccccc1)NC(=O)C(CCSC)NC(=O)[C@@H](N)Cc1ccc(O)cc1)C(=O)N[C@@H](CC(=O)O)C(N)=O (stereo in doubt) [listing 1 of 2 here] | 3.4 | 1.9 | 0.00028 | 0.00047 |  | 
CSCCC(NC(=O)[C@H](CC(C)C)NC(=O)[C@H](Cc1c[nH]cn1)NC(=O)[C@H](Cc1ccccc1)NC(=O)C(CCSC)NC(=O)[C@@H](N)Cc1ccc(O)cc1)C(=O)N[C@@H](CC(=O)O)C(N)=O (stereo in doubt) [listing 2 of 2 here] |  |  |  |  | 12000 | 
CC(C)[C@H](NC(=O)[C@H](CC(=O)O)NC(=O)[C@H](Cc1ccccc1)NC(=O)[C@@H](C)NC(=O)[C@@H](N)Cc1ccc(O)cc1)C(=O)N[C@H](C(=O)NCC(N)=O)C(C)C (stereo in doubt; form 1) [DELTORPHIN C] | 2.89 |  |  |  |  | 
